According to ChEMBL document CHEMBL4689842, “EUbOPEN Chemogenomics Library wave 1” (2021):
Values joined by “and” are separate entries in the source; they are usually repeats but may differ in a detail not shown here. Identical values can stand only once.

Test system: HEK-293T
Test: Multiplex assay against HEK293T;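 as to Population Tubulin-Different-Phenotype (%): share of the cells with healthy nuclei that show this phenotype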
Format: toxicity, cell-based
Conditions: human
Outline: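 At seeding, live cells were stained with Hoechst33342, BioTracker Green Microtubule Cytoskeleton Dye, MitoTracker Red and Annexin V Alexa Fluor 680. After compound addition they were imaged on a CQ1 microscope at 37°C and 5% CO2, and CellPathfinder machine-learning gating sorted them into Hoechst high-intensity objects or normal cells, with normal cells further split into healthy, pyknosed or fragmented nuclei and pyknosed cells into mitotic or apoptotic. Tubulin, mitochondrial-mass and membrane-permeability phenotypes are given as per cents of cells with healthy nuclei.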

[1] = 12 h, 1 µM, compound concentration 1 uM, replicate 1
[2] = 12 h, 1 µM, compound concentration 1 uM, replicate 2
[3] = 12 h, 10 µM, compound concentration 10 uM, replicate 1
[4] = 12 h, 10 µM, compound concentration 10 uM, replicate 2
[5] = 24 h, 1 µM, compound concentration 1 uM, replicate 1
[6] = 24 h, 1 µM, compound concentration 1 uM, replicate 2
[7] = 24 h, 10 µM, compound concentration 10 uM, replicate 1
[8] = 24 h, 10 µM, compound concentration 10 uM, replicate 2
[9] = 48 h, 10 µM, compound concentration 10 uM, replicate 1
[10] = 48 h, 10 µM, compound concentration 10 uM, replicate 2

## CNC(=O)c1nn(C)c2c1C(C)(C)Cc1cnc(Nc3ccc(N4CCN(C)CC4)cc3)nc1-2 [MILCICLIB]
[1]
  Population Apoptotic (%): 28%
  Population Fragmented Nuclei (%): 17%
  Population Healthy Nuclei (%): 41%
  Population Hoechst High Intensity Objects (%): 21%
  Population Membrane Permeable-Phenotype (%): 9%
  Population Mitochondria Different-Phenotype (%): 25%
  Population Mitotic Cells (%): 71%
  Population Normal (%): 78%
  Population Pyknosed Nuclei (%): 40%
  Population Tubulin-Different-Phenotype (%): 82%
  Total Cell Count: 581
[2]
  Population Apoptotic (%): 23%
  Population Fragmented Nuclei (%): 2%
  Population Healthy Nuclei (%): 83%
  Population Hoechst High Intensity Objects (%): 9%
  Population Membrane Permeable-Phenotype (%): 3%
  Population Mitochondria Different-Phenotype (%): 64%
  Population Mitotic Cells (%): 76%
  Population Normal (%): 90%
  Population Pyknosed Nuclei (%): 14%
  Population Tubulin-Different-Phenotype (%): 98%
  Total Cell Count: 860
[3]
  Population Apoptotic (%): 29% and 75% and 67%
  Population Healthy Nuclei (%): 36% and 49%
  Population Hoechst High Intensity Objects (%): 18% and 11% and 13%
  Population Mitochondria Different-Phenotype (%): 39% and 100% and 98%
  Population Mitotic Cells (%): 70% and 24% and 32%
  Population Normal (%): 81% and 88% and 86%
  Population Pyknosed Nuclei (%): 38% and 43%
  Population Tubulin-Different-Phenotype (%): 79% and 97%
  Total Cell Count: 581 and 226 and 425
[4]
  Population Fragmented Nuclei (%): 6% and 3% and 2%
  Population Hoechst High Intensity Objects (%): 6% and 8% and 9%
  Population Membrane Permeable-Phenotype (%): 12% and 10% and 4%
  Population Mitochondria Different-Phenotype (%): 87% and 90% and 57%
  Population Mitotic Cells (%): 40% and 30% and 79%
  Population Normal (%): 93% and 91% and 90%
  Population Tubulin-Different-Phenotype (%): 91% and 100% and 99%
[5]
  Population Apoptotic (%): 43%
  Population Fragmented Nuclei (%): 21%
  Population Healthy Nuclei (%): 33%
  Population Hoechst High Intensity Objects (%): 19%
  Population Membrane Permeable-Phenotype (%): 7%
  Population Mitochondria Different-Phenotype (%): 64%
  Population Mitotic Cells (%): 56%
  Population Normal (%): 80%
  Population Pyknosed Nuclei (%): 45%
  Population Tubulin-Different-Phenotype (%): 78%
  Total Cell Count: 556
[6]
  Population Apoptotic (%): 34%
  Population Fragmented Nuclei (%): 2%
  Population Healthy Nuclei (%): 82%
  Population Hoechst High Intensity Objects (%): 9%
  Population Membrane Permeable-Phenotype (%): 2%
  Population Mitochondria Different-Phenotype (%): 81%
  Population Mitotic Cells (%): 65%
  Population Normal (%): 90%
  Population Pyknosed Nuclei (%): 14%
  Population Tubulin-Different-Phenotype (%): 98%
  Total Cell Count: 887
[7]
  Population Apoptotic (%): 55% and 82% and 67%
  Population Healthy Nuclei (%): 32% and 22% and 44%
  Population Hoechst High Intensity Objects (%): 19% and 13%
  Population Membrane Permeable-Phenotype (%): 10% and 2%
  Population Mitochondria Different-Phenotype (%): 63% and 100% and 98%
  Population Mitotic Cells (%): 44% and 17% and 32%
  Population Normal (%): 80% and 86%
  Population Pyknosed Nuclei (%): 42% and 69% and 48%
  Population Tubulin-Different-Phenotype (%): 80% and 91%
  Total Cell Count: 565 and 241 and 453
[8]
  Population Fragmented Nuclei (%): 6% and 3% and 4%
  Population Hoechst High Intensity Objects (%): 6% and 7%
  Population Membrane Permeable-Phenotype (%): 6% and 4%
  Population Mitochondria Different-Phenotype (%): 92% and 95% and 77%
  Population Normal (%): 93% and 92%
  Population Tubulin-Different-Phenotype (%): 94% and 95% and 98%
[9]
  Population Apoptotic (%): 87% and 71%
  Population Fragmented Nuclei (%): 14%
  Population Healthy Nuclei (%): 17% and 42%
  Population Hoechst High Intensity Objects (%): 13% and 11%
  Population Membrane Permeable-Phenotype (%): 0%
  Population Mitochondria Different-Phenotype (%): 100% and 99%
  Population Mitotic Cells (%): 12% and 28%
  Population Normal (%): 86% and 88%
  Population Pyknosed Nuclei (%): 68% and 49%
  Population Tubulin-Different-Phenotype (%): 92%
  Total Cell Count: 263 and 534
[10]
  Population Apoptotic (%): 86% and 89%
  Population Fragmented Nuclei (%): 6% and 7%
  Population Healthy Nuclei (%): 21% and 15%
  Population Hoechst High Intensity Objects (%): 12% and 9%
  Population Membrane Permeable-Phenotype (%): 2%
  Population Mitochondria Different-Phenotype (%): 91%
  Population Mitotic Cells (%): 13% and 10%
  Population Normal (%): 87% and 90%
  Population Pyknosed Nuclei (%): 71% and 76%
  Population Tubulin-Different-Phenotype (%): 85% and 70%
  Total Cell Count: 182 and 236
